ChEMBL document CHEMBL2407075, “Sulphonamido-quinoxalines: search for anticancer agent” (Eur J Med Chem, 2013)

Test system: NCI-H23
Assay: Growth inhibition of human NCI-H23 cells at 10 uM after 48 hrs by sulforhodamine B assay
Type: functional
Details: NCI-H23, 48 h, read-out: GI
Procedure, shortened: (§1)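 Single-dose screen at 10 µM across the NCI 60 panel. Cells in RPMI 1640 with 5% FBS and 2 mM L-glutamine, plated at 5000–40,000/well and preincubated 24 h at 37 °C, 5% CO2. Drug in DMSO, 48 h exposure. Fixed with TCA, stained with SRB, A515 read. Percent growth is taken relative to untreated control, and inhibition is 100 minus growth.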

| Structure (SMILES) | inhibition of growth at 10 µM [%] |
| --- | --- |
| O=C(NS(=O)(=O)c1ccc2nc(-c3ccccc3)c(-c3ccccc3)nc2c1)c1ccccc1 | 19.6 |

Test system: PC-3
Assay: Growth inhibition of human PC3 cells at 10 uM after 48 hrs by sulforhodamine B assay
Type: functional
Details: PC-3, 48 h, read-out: GI
Procedure, shortened: as §1

| Structure (SMILES) | inhibition of growth at 10 µM [%] |
| --- | --- |
| O=C(NS(=O)(=O)c1ccc2nc(-c3ccccc3)c(-c3ccccc3)nc2c1)c1ccccc1 | 41.9 |

Test system: OVCAR-3
Assay: Growth inhibition of human OVCAR3 cells at 10 uM after 48 hrs by sulforhodamine B assay
Type: functional
Details: OVCAR-3, 48 h, read-out: GI
Procedure, shortened: as §1

| Structure (SMILES) | inhibition of growth at 10 µM [%] |
| --- | --- |
| O=C(NS(=O)(=O)c1ccc2nc(-c3ccccc3)c(-c3ccccc3)nc2c1)c1ccccc1 | 19.2 |

Test system: Malme-3M
Assay: Growth inhibition of human MALME-3M cells at 10 uM after 48 hrs by sulforhodamine B assay
Type: functional
Details: read-out: GI
Procedure, shortened: as §1

| Structure (SMILES) | inhibition of growth at 10 µM [%] |
| --- | --- |
| O=C(NS(=O)(=O)c1ccc2nc(-c3ccccc3)c(-c3ccccc3)nc2c1)c1ccccc1 | 7.67 |

Test system: not listed separately
Assay: Growth inhibition of human HCC2998 cells at 10 uM after 48 hrs by sulforhodamine B assay
Type: functional
Details: HCC 2998, 48 h, read-out: GI
Procedure, shortened: (§2)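 NCI-60 one-dose primary screen at a single 10 µM concentration. Cells in RPMI 1640 with 5% FBS, preincubated 24 h at 37 °C, 5% CO2. Drug exposure 48 h, then TCA fixation, SRB staining and absorbance at 515 nm. Percent growth calculated against time-zero and untreated control wells, then converted to percent growth inhibition.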

| Structure (SMILES) | inhibition of growth at 10 µM [%] |
| --- | --- |
| O=C(NS(=O)(=O)c1ccc2nc(-c3ccccc3)c(-c3ccccc3)nc2c1)c1ccccc1 | 15.3 |

Test system: KM12
Assay: Growth inhibition of human KM12 cells at 10 uM after 48 hrs by sulforhodamine B assay
Type: functional
Details: KM12, 48 h, read-out: GI
Procedure, shortened: as §1

| Structure (SMILES) | inhibition of growth at 10 µM [%] |
| --- | --- |
| O=C(NS(=O)(=O)c1ccc2nc(-c3ccccc3)c(-c3ccccc3)nc2c1)c1ccccc1 | 21 |

Test system: ACHN
Assay: Growth inhibition of human ACHN cells at 10 uM after 48 hrs by sulforhodamine B assay
Type: functional
Details: read-out: GI
Procedure, shortened: (§3)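 Single-dose NCI-60 prescreen at 10 µM for 48 h at 37 °C and 5% CO2, using cells grown in RPMI 1640 with 5% FBS and 2 mM glutamine. Protein was measured by SRB after TCA fixation: 10% final for adherent lines, 16% for suspension lines. Absorbance was read at 515 nm. Percent growth inhibition was obtained by subtracting percent growth from 100.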

| Structure (SMILES) | inhibition of growth at 10 µM [%] |
| --- | --- |
| O=C(NS(=O)(=O)c1ccc2nc(-c3ccccc3)c(-c3ccccc3)nc2c1)c1ccccc1 | 11.8 |

Test system: CCRF-CEM
Assay: Growth inhibition of human CCRF-CEM cells at 10 uM after 48 hrs by sulforhodamine B assay
Type: functional
Details: read-out: GI
Procedure, shortened: as §3

| Structure (SMILES) | inhibition of growth at 10 µM [%] |
| --- | --- |
| O=C(NS(=O)(=O)c1ccc2nc(-c3ccccc3)c(-c3ccccc3)nc2c1)c1ccccc1 | 41.3 |

Test system: NCI-H460
Assay: Growth inhibition of human NCI-H460 cells at 10 uM after 48 hrs by sulforhodamine B assay
Type: functional
Details: NCI-H460, 48 h, read-out: GI
Procedure, shortened: as §1

| Structure (SMILES) | inhibition of growth at 10 µM [%] |
| --- | --- |
| O=C(NS(=O)(=O)c1ccc2nc(-c3ccccc3)c(-c3ccccc3)nc2c1)c1ccccc1 | 32 |

Test system: SF-268
Assay: Growth inhibition of human SF268 cells at 10 uM after 48 hrs by sulforhodamine B assay
Type: functional
Details: SF-268, 48 h, read-out: GI
Procedure, shortened: as §1

| Structure (SMILES) | inhibition of growth at 10 µM [%] |
| --- | --- |
| O=C(NS(=O)(=O)c1ccc2nc(-c3ccccc3)c(-c3ccccc3)nc2c1)c1ccccc1 | 6.89 |

Test system: RPMI-8226
Assay: Growth inhibition of human RPMI8226 cells at 10 uM after 48 hrs by sulforhodamine B assay
Type: functional
Details: RPMI-8226, 48 h, read-out: GI
Procedure, shortened: as §1

| Structure (SMILES) | inhibition of growth at 10 µM [%] |
| --- | --- |
| O=C(NS(=O)(=O)c1ccc2nc(-c3ccccc3)c(-c3ccccc3)nc2c1)c1ccccc1 | 58.5 |

Test system: T47D
Assay: Growth inhibition of human T47D cells at 10 uM after 48 hrs by sulforhodamine B assay
Type: functional
Details: read-out: GI
Procedure, shortened: as §1

| Structure (SMILES) | inhibition of growth at 10 µM [%] |
| --- | --- |
| O=C(NS(=O)(=O)c1ccc2nc(-c3ccccc3)c(-c3ccccc3)nc2c1)c1ccccc1 | 57.5 |

Test system: SK-MEL-2
Assay: Growth inhibition of human SK-MEL-2 cells at 10 uM after 48 hrs by sulforhodamine B assay
Type: functional
Details: SK-MEL-2, 48 h, read-out: GI
Procedure, shortened: as §1

| Structure (SMILES) | inhibition of growth at 10 µM [%] |
| --- | --- |
| O=C(NS(=O)(=O)c1ccc2nc(-c3ccccc3)c(-c3ccccc3)nc2c1)c1ccccc1 | 15.8 |

Test system: SF-539
Assay: Growth inhibition of human SF539 cells at 10 uM after 48 hrs by sulforhodamine B assay
Type: functional
Details: SF-539, 48 h, read-out: GI
Procedure, shortened: as §1

| Structure (SMILES) | inhibition of growth at 10 µM [%] |
| --- | --- |
| O=C(NS(=O)(=O)c1ccc2nc(-c3ccccc3)c(-c3ccccc3)nc2c1)c1ccccc1 | 3.89 |

Test system: HT-29
Assay: Growth inhibition of human HT-29 cells at 10 uM after 48 hrs by sulforhodamine B assay
Type: functional
Details: HT-29, 48 h, read-out: GI
Procedure, shortened: as §2

| Structure (SMILES) | inhibition of growth at 10 µM [%] |
| --- | --- |
| O=C(NS(=O)(=O)c1ccc2nc(-c3ccccc3)c(-c3ccccc3)nc2c1)c1ccccc1 | 48.4 |

Test system: OVCAR-5
Assay: Growth inhibition of human OVCAR5 cells at 10 uM after 48 hrs by sulforhodamine B assay
Type: functional
Details: OVCAR-5, 48 h, read-out: GI
Procedure, shortened: as §1

| Structure (SMILES) | inhibition of growth at 10 µM [%] |
| --- | --- |
| O=C(NS(=O)(=O)c1ccc2nc(-c3ccccc3)c(-c3ccccc3)nc2c1)c1ccccc1 | 8.43 |

Test system: UACC-62
Assay: Growth inhibition of human UACC62 cells at 10 uM after 48 hrs by sulforhodamine B assay
Type: functional
Details: UACC-62, 48 h, read-out: GI
Procedure, shortened: as §1

| Structure (SMILES) | inhibition of growth at 10 µM [%] |
| --- | --- |
| O=C(NS(=O)(=O)c1ccc2nc(-c3ccccc3)c(-c3ccccc3)nc2c1)c1ccccc1 | 19.6 |

Test system: SK-MEL-5
Assay: Growth inhibition of human SK-MEL-5 cells at 10 uM after 48 hrs by sulforhodamine B assay
Type: functional
Details: SK-MEL-5, 48 h, read-out: GI
Procedure, shortened: as §1

| Structure (SMILES) | inhibition of growth at 10 µM [%] |
| --- | --- |
| O=C(NS(=O)(=O)c1ccc2nc(-c3ccccc3)c(-c3ccccc3)nc2c1)c1ccccc1 | 48.9 |

Test system: MCF7
Assay: Growth inhibition of human MCF7 cells at 10 uM after 48 hrs by sulforhodamine B assay
Type: functional
Details: MCF7, 48 h, read-out: GI
Procedure, shortened: as §1

| Structure (SMILES) | inhibition of growth at 10 µM [%] |
| --- | --- |
| O=C(NS(=O)(=O)c1ccc2nc(-c3ccccc3)c(-c3ccccc3)nc2c1)c1ccccc1 | 22.9 |

Test system: A498
Assay: Growth inhibition of human A498 cells at 10 uM after 48 hrs by sulforhodamine B assay
Type: functional
Details: A498, 48 h, read-out: GI
Procedure, shortened: as §3

| Structure (SMILES) | inhibition of growth at 10 µM [%] |
| --- | --- |
| O=C(NS(=O)(=O)c1ccc2nc(-c3ccccc3)c(-c3ccccc3)nc2c1)c1ccccc1 | 42.2 |

Test system: SN12C
Assay: Growth inhibition of human SN12C cells at 10 uM after 48 hrs by sulforhodamine B assay
Type: functional
Details: read-out: GI
Procedure, shortened: as §1

| Structure (SMILES) | inhibition of growth at 10 µM [%] |
| --- | --- |
| O=C(NS(=O)(=O)c1ccc2nc(-c3ccccc3)c(-c3ccccc3)nc2c1)c1ccccc1 | 17.4 |

Test system: CAKI-1
Assay: Growth inhibition of human CAKI-1 cells at 10 uM after 48 hrs by sulforhodamine B assay
Type: functional
Details: CAKI-1, 48 h, read-out: GI
Procedure, shortened: as §3

| Structure (SMILES) | inhibition of growth at 10 µM [%] |
| --- | --- |
| O=C(NS(=O)(=O)c1ccc2nc(-c3ccccc3)c(-c3ccccc3)nc2c1)c1ccccc1 | 7.22 |

Test system: not listed separately
Assay: Growth inhibition of human NCI-ADR-RES cells at 10 uM after 48 hrs by sulforhodamine B assay
Type: functional
Details: read-out: GI
Procedure, shortened: as §1

| Structure (SMILES) | inhibition of growth at 10 µM [%] |
| --- | --- |
| O=C(NS(=O)(=O)c1ccc2nc(-c3ccccc3)c(-c3ccccc3)nc2c1)c1ccccc1 | 27.5 |

Test system: HCT-15
Assay: Growth inhibition of human HCT15 cells at 10 uM after 48 hrs by sulforhodamine B assay
Type: functional
Details: HCT-15, 48 h, read-out: GI
Procedure, shortened: as §2

| Structure (SMILES) | inhibition of growth at 10 µM [%] |
| --- | --- |
| O=C(NS(=O)(=O)c1ccc2nc(-c3ccccc3)c(-c3ccccc3)nc2c1)c1ccccc1 | 44.9 |

Test system: LOX IMVI
Assay: Growth inhibition of human LOXIMVI cells at 10 uM after 48 hrs by sulforhodamine B assay
Type: functional
Details: read-out: GI
Procedure, shortened: as §1

| Structure (SMILES) | inhibition of growth at 10 µM [%] |
| --- | --- |
| O=C(NS(=O)(=O)c1ccc2nc(-c3ccccc3)c(-c3ccccc3)nc2c1)c1ccccc1 | 20.5 |

Test system: UO-31
Assay: Growth inhibition of human UO31 cells at 10 uM after 48 hrs by sulforhodamine B assay
Type: functional
Details: UO-31, 48 h, read-out: GI
Procedure, shortened: as §1

| Structure (SMILES) | inhibition of growth at 10 µM [%] |
| --- | --- |
| O=C(NS(=O)(=O)c1ccc2nc(-c3ccccc3)c(-c3ccccc3)nc2c1)c1ccccc1 | 15.2 |

Test system: SR
Assay: Growth inhibition of human SR cells at 10 uM after 48 hrs by sulforhodamine B assay
Type: functional
Details: read-out: GI
Procedure, shortened: as §1

| Structure (SMILES) | inhibition of growth at 10 µM [%] |
| --- | --- |
| O=C(NS(=O)(=O)c1ccc2nc(-c3ccccc3)c(-c3ccccc3)nc2c1)c1ccccc1 | 71.1 |
